Rows were chosen to be rich in hits. Some 3.5% of all compounds tested hit in one or more screens of this group.
MrgX1 PAM: human MrgX1 positive allosteric modulation, primary screen. Q96LB2. MrgX1-HEK293, Fluo-4 calcium flux, FDSS; hits give high values. B-score at 10 µM. actives 0.63% (n = 310,000). AID 588675;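 active means plate-corrected calcium response at least 3 library SD above typical, normal starting fluorescence, not activating the receptor alone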;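 further: compound read alongside a low EC10 to EC30 dose of BAM8-22 agonist; peak minus trough fluorescence over baseline measured at the second addition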
Target sequence (Q96LB2 whole entry, looked up): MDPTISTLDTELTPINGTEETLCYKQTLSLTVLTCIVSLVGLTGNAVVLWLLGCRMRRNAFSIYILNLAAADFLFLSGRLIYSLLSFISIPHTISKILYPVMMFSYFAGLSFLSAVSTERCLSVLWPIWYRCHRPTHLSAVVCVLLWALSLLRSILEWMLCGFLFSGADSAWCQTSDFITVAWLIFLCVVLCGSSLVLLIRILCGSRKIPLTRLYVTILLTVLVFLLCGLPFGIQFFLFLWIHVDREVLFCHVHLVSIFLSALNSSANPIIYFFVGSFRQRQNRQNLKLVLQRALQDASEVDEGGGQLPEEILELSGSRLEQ
RGS4 inh: human RGS4 inhibition. actives 0.45% (n = 310,000). B-score at 10 µM. AID 463165. HEK293 M3R/RGS4 inducible, Fluo-4 calcium flux; hits give high values; triggered by carbachol at its EC20;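 active means B-score, a plate-corrected calcium signal, over three deviations above library mean, with baseline fluorescence within five deviations of library mean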;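 further: RGS4 expression induced by doxycycline in cells with stable M3 receptor; B-score is computed from the integrated fluorescence ratio over baseline after carbachol; higher B-score means a larger calcium signal and so more RGS4 inhibition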
Target sequence (P49798 whole entry, looked up): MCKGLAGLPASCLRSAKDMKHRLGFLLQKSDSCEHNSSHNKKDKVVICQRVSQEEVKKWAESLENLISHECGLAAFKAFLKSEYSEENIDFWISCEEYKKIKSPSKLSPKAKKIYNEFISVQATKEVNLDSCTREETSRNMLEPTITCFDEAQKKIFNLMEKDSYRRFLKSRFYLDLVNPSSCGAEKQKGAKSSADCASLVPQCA
RGS4 act: RGS4 potentiation or activation; HEK293 M3R/inducible RGS4, carbachol calcium flux Fluo4; hits give low values; B-score at 10 µM; actives 0.92% (n = 310,000);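 active means B-score of the integrated calcium signal more than 4 SD below the library mean, with starting fluorescence not abnormally high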;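 further: negative B-score means reduced calcium response which marks RGS4 activation or potentiation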
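System – HEK293 FlpIn-TREx cells, stable M3R, doxycycline-inducible RGS4 · Reagent – ECmax carbachol challenge · Times – compound preincubation 20 min at room temperature before agonist · Technique – Fluo4 fluorescence kinetic imaging of calcium · Measure – B score of integrated Fluo4 ratio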
MrgX1 ag: human MrgX1 receptor agonism, primary screen; B-score at 10 µM; MrgX1-HEK293 cells, Fluo-4 calcium fluorescence, agonist mode; hits give high values; actives 0.44% (n = 310,000); Q96LB2;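 active means calcium response B-score plate-corrected fluorescence ratio at least 3 library SD, with starting fluorescence B-score inside 5 SD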
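System – MrgX1-expressing HEK293 cells · Incubation – cells plated overnight, dye loaded 0.5 h 37 °C, 0.5 h room temperature · Technique – kinetic Fluo-4 NW fluorescence of intracellular calcium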
MrgX1 antagonist: antagonists of human MrgX1 receptor; B-score at 10 µM; actives 1.3% (n = 310,000); MRGX1-HEK293 calcium flux, Fluo-4, BAM8-22 antagonism; hits give low values; Q96LB2;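 active means calcium-response B-score plate-corrected more than 3 library SD below zero, starting fluorescence within 5 deviations, no agonist response on first addition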;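 further: peak minus trough fluorescence over baseline after final BAM8-22 challenge near maximal dose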
RGS4 inh valid: validation of RGS4 inhibitors | shares compounds with RGS4 inh | HEK293 M3R/RGS4, carbachol calcium Fluo-4 fluorescence; carbachol added at its EC20; 0 = buffer wells, 100 = carbachol control | calcium response, % at 10 µM | actives 65% (n = 1,700);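 active means duplicate-averaged calcium response above the buffer-only control mean plus 5 SD of those controls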;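 further: integrated fluorescence ratio F max minus min over baseline F0; higher response in RGS4-induced cells means RGS4 inhibition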
M3R Ca ctr: counter-screen for RGS4 inhibitors: effect in non-induced cells; activity (percent), % at 10 µM; HEK293 M3R non-induced, carbachol calcium Fluo-4; submaximal (EC20) carbachol stimulus; buffer wells 0%, carbachol control wells 100%; actives 20% (n = 1,900); AID 493000; shares compounds with RGS4 inh; call rule not given here;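 further: RGS4 induction absent so cells express M3R without RGS4; higher means more calcium signal and flags a non-specific hit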
RGS4 inh ctr2: second counter-screen for RGS4 inhibitors: non-induced cells without carbachol; shares compounds with RGS4 inh; HEK293 M3R/RGS4 non-induced, Fluo-4 calcium, no carbachol; normalised: buffer wells 0%, carbachol wells 100%; calcium response (agonist-mode artifact), % at 10 µM; actives 22% (n = 1,900); AID 493001;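 active means duplicate-averaged calcium rise in uninduced cells above buffer wells' mean plus 5 SD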
Large screens that a line does not name were inactive (follow-up assays come after a bar, where shown).

Cc1sc(NC(=O)c2ccco2)nc1-c1ccccc1	RGS4 inh 7 | RGS4 inh valid 31% | M3R Ca ctr inactive | RGS4 inh ctr2 inactive
O=[N+]([O-])c1ccc(O)c(/C=N/NC(=S)Nc2ccc(Cl)cc2Cl)c1	RGS4 inh 14 | RGS4 inh valid 18% | M3R Ca ctr inactive | RGS4 inh ctr2 inactive
COc1ccc(C(=O)/C=C/c2ccccc2)c(O)c1	none | RGS4 inh valid inactive | M3R Ca ctr inactive | RGS4 inh ctr2 inactive
O=C1NC(c2ccccc2)=C(c2nc3ccccc3s2)C(c2ccc(O)cc2)N1 (stereo unspecified)	RGS4 inh 8.6 | RGS4 inh valid 8.5% | M3R Ca ctr inactive | RGS4 inh ctr2 8.0%
Cc1ccc(C(=O)O)cc1NC(=S)NC(=O)c1ccc(-c2ccc(Cl)cc2)o1	none | M3R Ca ctr inactive | RGS4 inh ctr2 inactive
COc1ccc(/C=N/NC(=O)c2cccc(NC(C)=O)c2)c(C(=O)O)c1OC	none
COC(=O)c1nn(C23CC4CC(CC(C4)C2)C3)c2c1C(=O)N(c1ccc(Br)cc1)C2=O	RGS4 inh 5.87 | RGS4 inh valid 7.5% | M3R Ca ctr inactive | RGS4 inh ctr2 inactive
COCCn1c(N/N=C(C)/C=C/c2ccccc2)nc2c1c(=O)[nH]c(=O)n2C	none
CC1=C(C#N)C(c2ccoc2)C(C(=O)OCc2ccccc2)=C(N)S1 (stereo unspecified)	none
Cc1ccc2cc(CN(Cc3ccc4c(c3)OCO4)Cc3nnnn3Cc3ccco3)c(=O)[nH]c2c1	none | RGS4 inh valid inactive | M3R Ca ctr inactive | RGS4 inh ctr2 8.5%
CC(NC(=O)/C(C#N)=C/c1ccc([N+](=O)[O-])o1)c1ccccc1 (stereo unspecified)	RGS4 inh 6.2 | RGS4 inh valid 16% | M3R Ca ctr inactive | RGS4 inh ctr2 8.5%
COc1ccc(/C=C2/C(=O)N(c3ccccc3)N=C2C)cc1Br	MrgX1 PAM 8.9, RGS4 inh 24 | RGS4 inh valid inactive | M3R Ca ctr inactive | RGS4 inh ctr2 inactive
O=C(CN(CCc1ccccc1)S(=O)(=O)c1ccc(Br)cc1)N/N=C/c1ccc2c(c1)OCO2	none
O=C(N/N=C/c1ccc(Cl)cc1Cl)C(=O)NC1CC1	none
CC1=CC(=O)c2ccccc2C1=O	none
COc1ccc(-c2nnc3n2N=C(C)CS3)cc1OC	none
CCN(CC(=O)NCc1ccc(F)cc1)C(=O)c1cccnc1SC	none
COc1cccc(C(=O)NCC2(c3ccccc3)CCCC2)c1	none
COc1ccc(/C=C(/C#N)C(=O)Nc2ccccc2C)cc1C(=O)O	none
Cc1cc(OCCCC(=O)Nc2cccc(-n3cnnn3)c2)ccc1Cl	none
O=C(NCCc1c[nH]c2ccccc12)/C(=C\c1cccnc1)NC(=O)c1ccccc1F	none
O=C(c1nnsc1S(=O)c1ccc(Cl)cc1)N1CCOCC1 (stereo unspecified)	RGS4 inh 7.1 (no result: MrgX1 PAM, MrgX1 ag, MrgX1 antagonist) | RGS4 inh valid 31% | M3R Ca ctr inactive | RGS4 inh ctr2 24%
CC(/C=N/NC(=O)c1cnccn1)=C\c1ccco1	none
CN(C)/N=C/C=C1\CC/C(=C\c2ccc(F)c(F)c2)C1=O	none | M3R Ca ctr inactive | RGS4 inh ctr2 16%
Cn1c(SCC(=O)Nc2ccc3c(c2)oc2ccccc23)nnc1-c1ccccc1	RGS4 inh 5.13 | RGS4 inh valid 7.5% | M3R Ca ctr inactive | RGS4 inh ctr2 inactive
CCC1(c2ccc(F)cc2)NC(=O)N(CC(=O)N(C)C2CCS(=O)(=O)C2)C1=O (stereo unspecified)	none
Cc1ccc(-n2nc3c(=O)n(CC(=O)NCCc4cccs4)nc(C)c3c2C)cc1	none | RGS4 inh valid inactive | M3R Ca ctr inactive | RGS4 inh ctr2 inactive
CCOc1ccc(OCCC(=O)OCC(=O)NNC(=O)c2ccccc2)cc1	none
CC(C)c1cc(=O)oc2c3c4c(cc12)CCCN4CCC3	none
COc1ccc(OC)c(NC(=O)C(=O)NCc2ccncc2)c1	RGS4 inh 4.8 | RGS4 inh valid 10% | M3R Ca ctr inactive | RGS4 inh ctr2 inactive
CN(C)S(=O)(=O)c1ccc(/C(O)=C2/C(=O)C(=O)N(CCCN3CCOCC3)C2c2ccncc2)cc1 (stereo unspecified)	none
Cc1ccc2[nH]c(=O)c(C(c3nnnn3C(C)(C)C)N(Cc3ccco3)CC3CCCO3)cc2c1 (stereo unspecified)	none | RGS4 inh valid inactive | M3R Ca ctr inactive | RGS4 inh ctr2 inactive
COc1ccc(/C=N/NS(=O)(=O)c2ccc(F)cc2)cc1COc1cc(F)ccc1[N+](=O)[O-]	none
Cc1cccc(/C=C/C(=O)c2ccc([N+](=O)[O-])o2)c1	RGS4 inh 7 | RGS4 inh valid 20% | M3R Ca ctr inactive | RGS4 inh ctr2 8.5%
O=C(NCCN1CCNC1=O)C1CCC(=O)N(Cc2cccc(C(F)(F)F)c2)C1 (stereo unspecified)	none
COc1ccc(NC(=S)N2CCC(NC(=O)c3cccc(C)c3)CC2)cc1	none
Cc1cc2cc(C)c(NCCNC(=O)c3ccccc3)nc2cc1C	none | RGS4 inh valid inactive | M3R Ca ctr inactive | RGS4 inh ctr2 inactive
CCOC(=O)c1c(-c2ccccc2)csc1NC(=O)CSc1nc(N)cc(N)n1	RGS4 inh 5.5 | RGS4 inh valid 6.0% | M3R Ca ctr inactive | RGS4 inh ctr2 inactive
Cc1c(Cl)ccc2sc(NC(=O)C3CC3)nc12	RGS4 inh 6.2 | RGS4 inh valid 8.0% | M3R Ca ctr inactive | RGS4 inh ctr2 inactive
O=Cc1c(Cl)nc2ccccn2c1=O	RGS4 inh 4.8 | RGS4 inh valid 22% | M3R Ca ctr inactive | RGS4 inh ctr2 inactive
O=C(CCc1ccccc1)Nc1nc2n(n1)C(c1ccc(Cl)cc1)CC(=O)N2 (stereo unspecified)	none
CCCc1nnc2n1N=C(c1ccc(OC)c(OC)c1)CS2	RGS4 inh 7.4 | RGS4 inh valid 12% | M3R Ca ctr 28% | RGS4 inh ctr2 inactive
CCCN1C(=O)/C(=C/c2nc3ccccc3c(=O)[nH]2)c2cc(C)ccc21	RGS4 inh 9.5 | RGS4 inh valid 26% | M3R Ca ctr 58% | RGS4 inh ctr2 inactive
CCOc1ccc(S(=O)(=O)N2CCC(C(=O)NCCN3CCOCC3)CC2)cc1C	none
Cn1c(C(=O)N2CCC(C(=O)NCc3ccccc3)CC2)cc2sccc21	none
Nc1ccc(C23CC4CC(CC(C4)C2)C3)cc1	RGS4 inh 7.9 | RGS4 inh valid 13% | M3R Ca ctr inactive | RGS4 inh ctr2 inactive
COc1ccc(NS(=O)(=O)c2cccc(C(=O)NCc3cccnc3)c2)cc1	none

Screening data from PubChem.
